ChEMBL document CHEMBL2086305 (Eur J Med Chem, 2012)
Activity calls are given as the source filed them. The rule behind the calls is not given here.

What was measured:
[1] = Antiplatelet activity against rabbit platelets assessed as inhibition of thrombin-induced platelet aggregation; assay type: functional, cell-based; settings: Oryctolagus cuniculus
Platelet = experiment: (§1) Antiplatelet activity against rabbit platelets assessed as inhibition of ADP-induced platelet aggregation; assay type: functional, cell-based; settings: Oryctolagus cuniculus
Rattus norvegicus [2] = experiment: Antithrombotic activity in Sprague-Dawley rat venous thrombosis model assessed as thrombus dry weight administered via gastric tube qd for 3 days after 2 hrs of last post dose
[3] = as §1; assay type: functional, cell-based; settings: Oryctolagus cuniculus
Rattus norvegicus [4] = experiment: Drug metabolism in Sprague-Dawley rat plasma assessed as dabigatran level at 20 mg/kg, administered via gastric tube after 2 hrs; assay type: ADME, organism-based; design: dose 20 mg/kg; settings: in vivo, po
Summary of the method: (§2)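 Female Sprague-Dawley rats received 20 mg/kg. Whole blood was collected at 0.167–6 h and mixed with 4% formic acid. Samples were precipitated with acetonitrile and stored at −70 °C.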

Rattus norvegicus [5] = experiment: Drug metabolism in Sprague-Dawley rat plasma assessed as dabigatran level at 20 mg/kg, administered via gastric tube after 1.5 hrs; assay type: ADME, organism-based; design: dose 20 mg/kg; settings: in vivo, po; summary of the method: as §2
Rattus norvegicus [6] = experiment: Drug metabolism in Sprague-Dawley rat plasma assessed as HTMP level at 20 mg/kg, administered via gastric tube after 0.5 hrs; assay type: ADME, organism-based; design: dose 20 mg/kg; settings: in vivo, po; summary of the method: as §2
Rattus norvegicus [7] = experiment: Toxicity in Sprague-Dawley rat assessed as adverse effect at 20 mg/kg, administered via gastric tube; assay type: organism-based; design: dose 20 mg/kg; settings: in vivo, po
Rattus norvegicus [8] = experiment: Drug metabolism in Sprague-Dawley rat plasma assessed as HTMP level at 20 mg/kg, administered via gastric tube after 1.5 hrs; assay type: ADME, organism-based; design: dose 20 mg/kg; settings: in vivo, po; summary of the method: as §2
Rattus norvegicus [9] = experiment: Drug metabolism in Sprague-Dawley rat plasma assessed as dabigatran level at 20 mg/kg, administered via gastric tube after 4 hrs; assay type: ADME, organism-based; design: dose 20 mg/kg; settings: in vivo, po; summary of the method: as §2
Rattus norvegicus [10] = experiment: Drug metabolism in Sprague-Dawley rat plasma assessed as HTMP level at 20 mg/kg, administered via gastric tube after 4 hrs; assay type: ADME, organism-based; design: dose 20 mg/kg; settings: in vivo, po; summary of the method: as §2
Rattus norvegicus [11] = experiment: Drug metabolism in Sprague-Dawley rat plasma assessed as dabigatran level at 20 mg/kg, administered via gastric tube after 0.167 hrs; assay type: ADME, organism-based; design: dose 20 mg/kg; settings: in vivo, po; summary of the method: as §2
Rattus norvegicus [12] = experiment: Drug metabolism in Sprague-Dawley rat plasma assessed as HTMP level at 20 mg/kg, administered via gastric tube after 2 hrs; assay type: ADME, organism-based; design: dose 20 mg/kg; settings: in vivo, po; summary of the method: as §2
Rattus norvegicus [13] = experiment: Drug metabolism in Sprague-Dawley rat plasma assessed as dabigatran level at 20 mg/kg, administered via gastric tube after 1 hr; assay type: ADME, organism-based; design: dose 20 mg/kg; settings: in vivo, po; summary of the method: as §2
Rattus norvegicus [14] = experiment: Drug metabolism in Sprague-Dawley rat plasma assessed as dabigatran level at 20 mg/kg, administered via gastric tube after 0.25 hrs; assay type: ADME, organism-based; design: dose 20 mg/kg; settings: in vivo, po; summary of the method: as §2
Rattus norvegicus [15] = experiment: Drug metabolism in Sprague-Dawley rat plasma assessed as HTMP level at 20 mg/kg, administered via gastric tube after 0.167 hrs; assay type: ADME, organism-based; design: dose 20 mg/kg; settings: in vivo, po; summary of the method: as §2
Rattus norvegicus [16] = experiment: Drug metabolism in Sprague-Dawley rat plasma assessed as HTMP level at 20 mg/kg, administered via gastric tube after 6 hrs; assay type: ADME, organism-based; design: dose 20 mg/kg; settings: in vivo, po; summary of the method: as §2
Rattus norvegicus [17] = experiment: Drug metabolism in Sprague-Dawley rat plasma assessed as HTMP level at 20 mg/kg, administered via gastric tube after 0.25 hrs; assay type: ADME, organism-based; design: dose 20 mg/kg; settings: in vivo, po; summary of the method: as §2
Rattus norvegicus [18] = experiment: Drug metabolism in Sprague-Dawley rat plasma assessed as dabigatran level at 20 mg/kg, administered via gastric tube after 6 hrs; assay type: ADME, organism-based; design: dose 20 mg/kg; settings: in vivo, po; summary of the method: as §2
Rattus norvegicus [19] = experiment: Drug metabolism in Sprague-Dawley rat plasma assessed as dabigatran level at 20 mg/kg, administered via gastric tube after 0.5 hrs; assay type: ADME, organism-based; design: dose 20 mg/kg; settings: in vivo, po; summary of the method: as §2
Rattus norvegicus [20] = experiment: Drug metabolism in Sprague-Dawley rat plasma assessed as HTMP level at 20 mg/kg, administered via gastric tube after 1 hr; assay type: ADME, organism-based; design: dose 20 mg/kg; settings: in vivo, po; summary of the method: as §2

CCCCCCOC(=O)NC(=N)c1ccc(NCc2nc3cc(C(=O)N(CCC(=O)OCC)c4ccccn4)ccc3n2C)cc1 [DABIGATRAN ETEXILATE]
IC50 [1]: 0.326 µM | inhibition (Platelet): inactive | ED50 (Rattus norvegicus [2]): 4.4 mg/kg

Cc1nc(C)c(COC(=O)CCN(C(=O)c2ccc3c(c2)nc(CNc2ccc(/C(N)=N\C(=O)OCc4ccccc4)cc2)n3C)c2ccccn2)nc1C
IC50 [1]: 0.292 µM

CCCCCOC(=O)/N=C(/N)c1ccc(NCc2nc3cc(C(=O)N(CCC(=O)OCc4nc(C)c(C)nc4C)c4ccccn4)ccc3n2C)cc1
IC50 [1]: 0.0728 µM

COC(=O)/N=C(/N)c1ccc(NCc2nc3cc(C(=O)N(CCC(=O)OCc4nc(C)c(C)nc4C)c4ccccn4)ccc3n2C)cc1
IC50 [1]: 0.287 µM

Cc1nc(C)c(COC(=O)CCN(C(=O)c2ccc3c(c2)nc(CNc2ccc(/C(N)=N\C(=O)OC(C)(C)C)cc2)n3C)c2ccccn2)nc1C
IC50 [1]: 0.00313 µM | ED50 (Rattus norvegicus [2]): 1.8 mg/kg

CCOC(=O)/N=C(/N)c1ccc(NCc2nc3cc(C(=O)N(CCC(=O)OCc4nc(C)c(C)nc4C)c4ccccn4)ccc3n2C)cc1
IC50 [1]: 0.218 µM

Cc1nc(C)c(CO)nc1C
IC50 [1]: 8410 µM | IC50 [3]: 1670 µM | ED50 (Rattus norvegicus [2]): 42.6 mg/kg

CCCCCCOC(=O)/N=C(/N)c1ccc(NCc2nc3cc(C(=O)N(CCC(=O)OCc4nc(C)c(C)nc4C)c4ccccn4)ccc3n2C)cc1
Drug metabolism (Rattus norvegicus [4]): 152 ng/mL | Drug metabolism (Rattus norvegicus [5]): 164 ng/mL | Drug metabolism (Rattus norvegicus [6]): 1075 ng/mL | Activity (Rattus norvegicus [7]): Non-toxic | Drug metabolism (Rattus norvegicus [8]): 495 ng/mL | Drug metabolism (Rattus norvegicus [9]): 67.3 ng/mL | Drug metabolism (Rattus norvegicus [10]): 188 ng/mL | Drug metabolism (Rattus norvegicus [11]): 109 ng/mL | IC50 [1]: 0.0381 µM | IC50 [3]: 4030 µM | Drug metabolism (Rattus norvegicus [12]): 430 ng/mL | Drug metabolism (Rattus norvegicus [13]): 264 ng/mL | Drug metabolism (Rattus norvegicus [14]): 245 ng/mL | ED50 (Rattus norvegicus [2]): 2.1 mg/kg | Drug metabolism (Rattus norvegicus [15]): 423 ng/mL | Drug metabolism (Rattus norvegicus [16]): 93.3 ng/mL | Drug metabolism (Rattus norvegicus [17]): 955 ng/mL | Drug metabolism (Rattus norvegicus [18]): 18.2 ng/mL | Drug metabolism (Rattus norvegicus [19]): 252 ng/mL | Drug metabolism (Rattus norvegicus [20]): 938 ng/mL

Cc1nc(C)c(COC(=O)CCN(C(=O)c2ccc3c(c2)nc(CNc2ccc(/C(N)=N\C(=O)OC(C)C)cc2)n3C)c2ccccn2)nc1C
IC50 [1]: 0.295 µM
